From ChEMBL document CHEMBL4000155, “Synthesis and Antileukemic Activities of Piperlongumine and HDAC Inhibitor Hybrids against Acute Myeloid Leukemia Cells” (J Med Chem, 2016)
The source made the active and inactive calls. The rule behind the calls is not given here.

Key:
U-937 [1] = assay: Induction of cell death in p53 null human U937 cells at 1 to 4 uM after 24 hrs by annexin V-FITC/PI staining based flow cytometry; format: functional
Outline: (§1)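 Human U937 AML cells (p53 null) in RPMI 1640 with 10% FBS, 2 mM L-glutamine, penicillin/streptomycin, 37 °C, 5% CO2. Exposed 24 h to compound alone or with SAHA; vehicle DMSO < 0.1% v/v. Annexin V-FITC/PI staining and flow cytometry, reported as % Annexin V+ cells. Three independent experiments in triplicate; one representative shown. EC50 taken as concentration giving 50% Annexin V+ cells versus vehicle.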

OCI-AML-3 = assay: Antiproliferative activity against human OCI-AML3 cells after 72 hrs in presence of SAHA by MTT assay; format: functional, cell-based; conditions: OCI-AML-3, 72 h
Outline: (§2)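 AML cell lines grown in RPMI 1640 with 10% FBS (20% for MOLM-13), 2 mM L-glutamine and penicillin/streptomycin at 37 °C, 5% CO2. Ara-C-resistant HL-60 and CMK sublines came from stepwise cytarabine selection and were kept in 600 nM or 300 nM cytarabine respectively. Cells were treated 72 h. MTT 0.05 mg/mL, 3 h at 37 °C, DMSO solubilization, absorbance at 570 nm. IC50 given ± SEM.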

MOLM-13 [2] = assay: Induction of apoptosis in human MOLM13 cells harboring wild type p53/FLT3-ITD mutant at 4 uM after 24 hrs in presence of SAHA by annexin V-FITC/PI staining based flow cytometry; format: functional
Outline: (§3)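 Cells treated 24 h, single agents or SAHA+PL at 1:1 (each drug at the stated concentration). Annexin V-FITC/PI kit staining, then flow cytometry, reported as % Annexin V+ cells. Three independent experiments in triplicate, with data from one representative experiment. DMSO <0.1% vehicle control.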

MOLM-13 [3] = assay: Antiproliferative activity against human MOLM13 cells harboring wild type p53/FLT3-ITD mutant after 72 hrs in presence of SAHA by MTT assay; format: functional, cell-based; conditions: MOLM-13, 72 h; outline: as §2
[4] = Antiproliferative activity against human CMY cells after 72 hrs in presence of SAHA by MTT assay; format: functional, cell-based; outline: as §2
Homo sapiens = species: Homo sapiens; assay: Effect on SAHA-induced HDAC inhibition in p53 null human U937 cells assessed as hyper acetylation of histone H4 at 1 uM after 4 hrs by Western blot analysis; format: cell-based
Outline: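 U937 cells treated at 1 μM for 4 h. Whole-cell lysates run on SDS-PAGE, transferred to PVDF and immunoblotted for acetyl-histone H4, histone H4, acetyl-α-tubulin and β-actin.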

U-937 [5] = assay: Antiproliferative activity against p53 null human U937 cells after 72 hrs in presence of SAHA by MTT assay; format: functional, cell-based; conditions: U-937, 72 h; outline: as §2
U-937 [6] = assay: Induction of cell death in p53 null human U937 cells assessed as combination index at 2 to 4 uM after 24 hrs in presence of SAHA by annexin V-FITC/PI staining based flow cytometry; format: functional
Outline: (§4)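 Cells given SAHA and PL alone or together at 1:1 ratio for 24 h, then Annexin V-FITC/PI staining and flow cytometry. Combination index computed from the % Annexin V+ data; CI < 1 synergistic, = 1 additive, > 1 antagonistic. Triplicates, three independent experiments.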

CMK [7] = assay: Antiproliferative activity against Ara-C resistant human CMK cells after 72 hrs in presence of SAHA by MTT assay; format: functional, cell-based; outline: as §2
MOLM-13 [8] = assay: Induction of apoptosis in human MOLM13 cells harboring wild type p53/FLT3-ITD mutant at 2 uM after 24 hrs in presence of SAHA by annexin V-FITC/PI staining based flow cytometry; format: functional; outline: as §3
MOLM-13 [9] = assay: Induction of cell death in human MOLM13 cells harboring wild type p53/FLT3-ITD mutant assessed as combination index at 1 to 4 uM after 24 hrs in presence of SAHA by annexin V-FITC/PI staining based flow cytometry; format: functional; outline: as §4
U-937 [10] = assay: Induction of DNA damage in p53 null human U937 cells at 2 uM after 20 hrs in presence of SAHA by SYBR gold staining based alkaline comet assay; format: functional, cell-based
Outline: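 U937 cells treated 20 h with SAHA and PL alone or combined (16 h for hybrids). Alkaline single-cell gel electrophoresis, SYBR Gold staining, microscopy. Median % DNA in tail from 4 replicate gels ± s.e.m.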

U-937 [11] = assay: Induction of apoptosis in p53 null human U937 cells at 4 uM after 24 hrs in presence of SAHA by annexin V-FITC/PI staining based flow cytometry; format: functional
CMK [12] = assay: Antiproliferative activity against human CMK cells after 72 hrs in presence of SAHA by MTT assay; format: functional, cell-based; outline: as §2
U-937 [13] = assay: Induction of apoptosis in p53 null human U937 cells at 2 uM after 24 hrs in presence of SAHA by annexin V-FITC/PI staining based flow cytometry; format: functional; outline: as §1
U-937 [14] = assay: Induction of apoptosis in p53 null human U937 cells at 0.25 uM after 24 hrs by annexin V-FITC/PI staining based flow cytometry; format: functional; outline: as §3
[15] = Stability of the compound in human U937 cell lysate at 50 uM incubated for 1.5 hrs in presence of GSH by HPLC analysis; format: ADME, cell-based; conditions: u-937, 1.5 h
U-937 [16] = assay: Induction of apoptosis in p53 null human U937 cells at 2 uM after 24 hrs by annexin V-FITC/PI staining based flow cytometry; format: functional; outline: as §1
U-937 [17] = assay: Induction of apoptosis in p53 null human U937 cells at 0.5 uM after 24 hrs by annexin V-FITC/PI staining based flow cytometry; format: functional; outline: as §3
U-937 [18] = assay: Induction of apoptosis in p53 null human U937 cells at 4 uM after 24 hrs by annexin V-FITC/PI staining based flow cytometry; format: functional; outline: as §1
U-937 [19] = assay: Induction of apoptosis in p53 null human U937 cells at 1 uM after 24 hrs by annexin V-FITC/PI staining based flow cytometry; format: functional; outline: as §3
[20] = Chemical stability of the compound in pH 7.4 phosphate buffer at 50 uM incubated up to 4 hrs in presence of GSH by HPLC analysis; format: physicochemical; conditions: pH 7.4, 4 h
Outline: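 Compound at 50 μM incubated with or without 5 mM GSH in phosphate buffer pH 7.4 at 37 °C for up to 4 h. Mixtures analysed by HPLC with water/0.1% formic acid/10% methanol versus 0.1% formic acid in acetonitrile, 0.5 mL/min, 10–80% B gradient over 18 min.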

U-937 [21] = assay: Induction of cell death in p53 null human U937 cells after 24 hrs by annexin V-FITC/PI staining based flow cytometry; format: functional; outline: as §1
MOLM-13 [22] = assay: Induction of apoptosis in human MOLM13 cells harboring wild type p53/FLT3-ITD mutant at 4 uM after 24 hrs by annexin V-FITC/PI staining based flow cytometry; format: functional; outline: as §3
MOLM-13 [23] = assay: Induction of apoptosis in human MOLM13 cells harboring wild type p53/FLT3-ITD mutant at 1 uM after 24 hrs by annexin V-FITC/PI staining based flow cytometry; format: functional; outline: as §3

COc1cc(/C=C/C(=O)N2CCC=CC2=O)cc(OC)c1OC [PIPLARTINE]
Activity (U-937 [1]): Active | IC50 (OCI-AML-3): 1110 nM | Activity (MOLM-13 [2]): 77.5% | IC50 (MOLM-13 [3]): 934 nM | IC50 [4]: 442 nM | Activity (Homo sapiens): inactive | IC50 (U-937 [5]): 767 nM | CI (U-937 [6]): <0.9 | IC50 (CMK [7]): 422 nM | Activity (MOLM-13 [8]): 53.6% | CI (MOLM-13 [9]): <=1.1 | Activity (U-937 [10]): Active | Activity (U-937 [11]): 81.1% | IC50 (CMK [12]): 613 nM | Activity (U-937 [13]): 62.5%

COc1cc(/C=C/C(=O)N2CCC=CC2=O)cc(OC)c1OCCCCCCC(=O)NO
Activity (U-937 [14]): inactive | Stability [15]: Unstable | Activity (U-937 [16]): 56.9% | Activity (U-937 [17]): inactive | Activity (U-937 [18]): 88.5% | Activity (U-937 [19]): 13.7% | Stability [20]: Stable | Activity (U-937 [21]): Dose-dependent effect | Activity (MOLM-13 [22]): 80.3% | Activity (MOLM-13 [23]): 24.6%
